“And” between values parts separate entries of the source, which are not always exact repeats. Equal values may be shown once.
How the values were obtained:
[1] = Biodistribution of NBMI in plasma and tissues after oral gavage; assay type: in vivo, rat (Sprague Dawley); conditions: for concentration at 1 h / concentration at 2 h / concentration at 8 h / concentration at 24 h: male, Sprague Dawley, rat, 100 mg kg^−1
In short: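 Twelve-hour-fasted male Sprague-Dawley rats were gavaged with 100 mg kg−1 test compound in corn oil, three per time point. Jugular-cannula blood was taken at 1, 2, 8 and 24 h into heparin and spun at 4°C; tissues were excised and weighed. Samples were DTT-reduced, then analysed by LC-MS:MS: Synergi Polar RP column, ammonium formate pH 3.5/acetonitrile gradient, ESI MRM.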

[2] = Metabolic profiling with human liver microsomes; assay type: in vitro ADME; conditions: incubation with human liver microsomes, MS identification
In short: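 Test compound incubated with human or rat liver microsomes. Products separated by HPLC and identified by electrospray MS and MS:MS, using information-dependent acquisition on the parent ion, enhanced product ion scans, and linear ion trap scanning of trapped fragments.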

[3] = tested on: Salmonella typhimurium strains TA1537, TA98, TA100, and TA1535; assay: Ames test for mutagenic activity; assay type: cell-based; conditions: reversion of mutations in the histidine operon
[4] = Plasma clearance after intravenous dosing; assay type: in vivo, rat (Sprague-Dawley)
In short: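 Male Sprague-Dawley rats received 1 mg kg−1 test compound intravenously. Plasma levels were measured by the biodistribution LC-MS:MS method: heparinised, chilled plasma, DTT reduction, then reversed-phase ammonium formate/acetonitrile gradient with ESI MRM detection.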

[5] = iv 1 mg kg^−1, individual rats 1-3
[6] = iv 1 mg kg^−1, plasma, individual rats 1-3

Question: Which concentration at 1 h ([1]; bone marrow, po) does the source give for O=C(NCCS)c1cccc(C(=O)NCCS)c1 [NBMI, N,N′-bis(2-mercaptoethyl)isophthalamide] here?
Answer: Its concentration at 1 h is 12.5 ± 7.4 ng/g.

Question: And the concentration at 2 h ([1]; bone marrow, po)?
Answer: Its concentration at 2 h is 65.7 ± 51.6 ng/g.

Question: What about the concentration at 8 h ([1]; bone marrow, po) of the same compound?
Answer: The concentration at 8 h was 6.88 ± 0.62 ng/g.

Question: And the concentration at 24 h ([1]; bone marrow, po)?
Answer: The concentration at 24 h was 3.76 ± 0.77 ng/g.

Question: What about the concentration at 1 h ([1]; brain, po) of the same compound?
Answer: Its concentration at 1 h is 6.1 ± 2.6 ng/g.

Question: And the concentration at 2 h ([1]; brain, po)?
Answer: The concentration at 2 h was 51.8 ± 43.9 ng/g.

Question: What about the concentration at 8 h ([1]; brain, po) of the same compound?
Answer: The concentration at 8 h was 2.57 ± 0.34 ng/g.

Question: And the concentration at 24 h ([1]; brain, po)?
Answer: Its concentration at 24 h is 2.09 ± 0.41 ng/g.

Question: What about the concentration at 1 h ([1]; kidney, po) of the same compound?
Answer: Its concentration at 1 h is 61.3 ± 42.7 ng/g.

Question: What about the concentration at 2 h ([1]; kidney, po) of the same compound?
Answer: The concentration at 2 h was 145 ± 89.9 ng/g.

Question: And the concentration at 8 h ([1]; kidney, po)?
Answer: Its concentration at 8 h is 45.1 ± 3.4 ng/g.

Question: And the concentration at 24 h ([1]; kidney, po)?
Answer: Its concentration at 24 h is 36.9 ± 3.7 ng/g.

Question: And the concentration at 1 h ([1]; liver, po)?
Answer: The concentration at 1 h was 165 ± 144 ng/g.

Question: And the concentration at 2 h ([1]; liver, po)?
Answer: The concentration at 2 h was 272 ± 274 ng/g.

Question: What about the concentration at 8 h ([1]; liver, po) of the same compound?
Answer: The concentration at 8 h was 23.3 ± 2.2 ng/g.

Question: What about the concentration at 24 h ([1]; liver, po) of the same compound?
Answer: The concentration at 24 h was 14.2 ± 2.3 ng/g.

Question: And the concentration at 1 h ([1]; plasma, po)?
Answer: The concentration at 1 h was 588 ± 90 ng/mL.

Question: And the concentration at 2 h ([1]; plasma, po)?
Answer: Its concentration at 2 h is 883 ± 216 ng/mL.

Question: What about the concentration at 8 h ([1]; plasma, po) of the same compound?
Answer: The concentration at 8 h was 391 ± 14 ng/mL.

Question: And the concentration at 24 h ([1]; plasma, po)?
Answer: The concentration at 24 h was 118 ± 29 ng/mL.

Question: And the concentration at 1 h ([1]; small intestine, po)?
Answer: The concentration at 1 h was 7430 ± 3200 ng/g.

Question: And the concentration at 2 h ([1]; small intestine, po)?
Answer: The concentration at 2 h was 8530 ± 5320 ng/g.

Question: What about the concentration at 8 h ([1]; small intestine, po) of the same compound?
Answer: Its concentration at 8 h is 1560 ± 826 ng/g.

Question: What about the concentration at 24 h ([1]; small intestine, po) of the same compound?
Answer: Its concentration at 24 h is 1040 ± 396 ng/g.

Question: What about the concentration at 1 h ([1]; spleen, po) of the same compound?
Answer: The concentration at 1 h was 12.1 ± 5.2 ng/g.

Question: And the concentration at 2 h ([1]; spleen, po)?
Answer: Its concentration at 2 h is 153 ± 129 ng/g.

Question: What about the concentration at 8 h ([1]; spleen, po) of the same compound?
Answer: The concentration at 8 h was 16.8 ± 1.5 ng/g.

Question: What about the concentration at 24 h ([1]; spleen, po) of the same compound?
Answer: The concentration at 24 h was 12.7 ± 2.7 ng/g.

Question: What about the concentration at 1 h ([1]; subcutaneous fat, oral) of the same compound?
Answer: Its concentration at 1 h is 420 ± 419 ng/g.

Question: And the concentration at 2 h ([1]; subcutaneous fat, oral)?
Answer: Its concentration at 2 h is 683 ± 531 ng/g.

Question: And the concentration at 8 h ([1]; subcutaneous fat, oral)?
Answer: The concentration at 8 h was 17.3 ± 7.4 ng/g.

Question: What about the concentration at 24 h ([1]; subcutaneous fat, oral) of the same compound?
Answer: Its concentration at 24 h is 7 ± 0.7 ng/g.

Question: What about the “clearance from the body from peak values within 24 hours of ingestion” value ([1]; oral gavage) of the same compound?
Answer: The value was “about 90%”.

Question: And the “time of highest concentration in plasma and all tissues” value ([1]; post ingestion, oral gavage)?
Answer: Its value is 2 h.

Question: What about the metabolites detected [2] of the same compound?
Answer: Its metabolites detected is “only two NBMI modified structures”.

Question: And the “mutagenicity, Ames analysis” value [3]?
Answer: The value was “non-mutagenic”.

Question: What about the “clearance relative to liver blood flow of a typical rat (3.3 L hr^−1 kg^−1)” value ([4]; iv 1 mg kg^−1) of the same compound?
Answer: Its value is “approximately 30%”.

Question: What about the Plasma concentration ([4]; iv 1 mg kg^−1, 0.083 hr, individual rats 1-3) of the same compound?
Answer: Its Plasma concentration is 535 ng/mL and 423 ng/mL.

Question: What about the Plasma concentration ([4]; iv 1 mg kg^−1, 0.25 hr, individual rats 1-3) of the same compound?
Answer: Its Plasma concentration is 320 ng/mL and 254 ng/mL.

Question: What about the Plasma concentration ([4]; iv 1 mg kg^−1, 0.5 hr, individual rats 1-3) of the same compound?
Answer: The Plasma concentration was 228 ng/mL and 203 ng/mL.

Question: And the Plasma concentration ([4]; iv 1 mg kg^−1, 1 hr, individual rats 1-3)?
Answer: Its Plasma concentration is 155 ng/mL and 124 ng/mL.

Question: What about the Plasma concentration ([4]; iv 1 mg kg^−1, 3 hr, individual rats 1-3) of the same compound?
Answer: Its Plasma concentration is 84.1 ng/mL and 63.1 ng/mL.

Question: And the Plasma concentration ([4]; iv 1 mg kg^−1, 6 hr, individual rats 1-3)?
Answer: The Plasma concentration was 32.7 ng/mL and 28.9 ng/mL.

Question: What about the Plasma concentration ([4]; iv 1 mg kg^−1, 24 hr, individual rats 1-3) of the same compound?
Answer: Its Plasma concentration is 6.6 ng/mL and 8.84 ng/mL and 3.7 ng/mL.

Question: What about the “Co, maximum plasma concentration extrapolated to t=0” value [4, 5] of the same compound?
Answer: The value was 633 ng/mL and 691 ng/mL and 545 ng/mL.

Question: And the “Vss, steady state volume of distribution” value [4, 5]?
Answer: The value was 7.2 L/kg and 7.3 L/kg.

Question: And the “Co, maximum plasma concentration extrapolated to t=0” value ([4]; iv 1 mg kg^−1, mean)?
Answer: The value was 623 ng/mL.

Question: What about the “CL, clearance” value [4, 6] of the same compound?
Answer: The value was 15.2 mL/min/kg and 21 mL/min/kg.

Question: What about the “t1/2, half-life” value [4, 6] of the same compound?
Answer: The value was 7.28 h and 5.42 h.

Question: What about the concentration at 24 hr ([4]; male, Sprague-Dawley, rat, plasma, iv, 1 mg kg^−1, Plasma concentration, iv 1 mg kg^−1, 24 hr, mean) of the same compound?
Answer: Its concentration at 24 hr is 6.38 ng/mL.

Question: What about the clearance ([4]; male, Sprague-Dawley, rat, plasma, iv, 1 mg/kg, CL, clearance, iv 1 mg kg^−1, plasma, mean) of the same compound?
Answer: The clearance was 16.8 mL/min/kg.

Question: And the Vd ([4]; male, Sprague-Dawley, rat, plasma, iv, 1 mg/kg, Vss, steady state volume of distribution, iv 1 mg kg^−1, mean)?
Answer: Its Vd is 6.7 L/kg.

Question: What about the half-life ([4]; male, Sprague-Dawley, rat, plasma, iv, 1 mg/kg, t1/2, half-life, iv 1 mg kg^−1, plasma, mean) of the same compound?
Answer: The half-life was 6.18 h.
